Data on two compounds can be found in ChEMBL document CHEMBL4024779, “Novel Terminal Bipheny-Based Diapophytoene Desaturases (CrtN) Inhibitors as Anti-MRSA/VISR/LRSA Agents with Reduced hERG Activity” (J Med Chem, 2018).

Activity calls are given as the source filed them. No cut-off for these calls is given here.

The test system of data set [1] is Staphylococcus aureus. Description: In vivo anti-virulence activity against Staphylococcus aureus Newman infected in BALB/c mouse model assessed as reduction in bacterial load in kidneys at 0.4 mg bid for 4.5 days administered intraperitoneally 24 hrs prior to infection by serial dilution method. In kind it is functional, organism-based. Put shortly: (§1)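 Mice (n=10 per group) got 2.3 × 10^7 CFU S. aureus Newman by retro-orbital injection. Compound was given intraperitoneally b.i.d., either 24 h before infection (4.5 d) or 6 h after infection (3.5 d). Mice were sacrificed after 4.5 d and CFU counted in kidneys and hearts. Groups were compared by two-tailed Mann-Whitney test.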

The subject of data set [2] is Staphylococcus aureus. Description: In vivo anti-virulence activity against Staphylococcus aureus Newman infected in BALB/c mouse model assessed as reduction in bacterial load in heart at 0.1 mg bid for 4.5 days administered intraperitoneally 24 hrs prior to infection by serial dilution method. In kind it is functional, organism-based. Put shortly: as §1
A short description of data set [3]: Cytotoxicity against HEK293 cells after 43 hrs by Alamar blue dye-based fluorescence assay. Conditions: human. The data set is classed as cell-based.
In data set [4] the test system is Staphylococcus aureus. The data set can be described thus: In vivo anti-virulence activity against methicillin-resistant Staphylococcus aureus NRS271 infected in BALB/c mouse model assessed as reduction in bacterial load in kidneys at 0.4 mg bid for 4.5 days administered intraperitoneally 24 hrs prior to infection by serial dilution method. In kind it is functional. Also on record: scale not given: the % may be the effect or the level left. Put shortly:
(§2)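 Mice (n=10 per group) infected retro-orbitally with S. aureus Mu50 (1.1 × 10^9 or 1.3 × 10^9 CFU) or NRS271 (2.3 × 10^8 CFU). Compound given i.p. b.i.d., either 6 h after infection for 3.5 d or 24 h before infection for 4.5 d. Mice killed after 4.5 d; log10 CFU per organ counted in kidneys and hearts. Two-tailed Mann−Whitney test.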

The target of data set [5] is T1, 4,4'-diapophytoene desaturase (4,4'-diaponeurosporene-forming) (Staphylococcus aureus (strain Mu50 / ATCC 700699), UniProt Q99R76).
T1 sequence (Q99R76 whole entry): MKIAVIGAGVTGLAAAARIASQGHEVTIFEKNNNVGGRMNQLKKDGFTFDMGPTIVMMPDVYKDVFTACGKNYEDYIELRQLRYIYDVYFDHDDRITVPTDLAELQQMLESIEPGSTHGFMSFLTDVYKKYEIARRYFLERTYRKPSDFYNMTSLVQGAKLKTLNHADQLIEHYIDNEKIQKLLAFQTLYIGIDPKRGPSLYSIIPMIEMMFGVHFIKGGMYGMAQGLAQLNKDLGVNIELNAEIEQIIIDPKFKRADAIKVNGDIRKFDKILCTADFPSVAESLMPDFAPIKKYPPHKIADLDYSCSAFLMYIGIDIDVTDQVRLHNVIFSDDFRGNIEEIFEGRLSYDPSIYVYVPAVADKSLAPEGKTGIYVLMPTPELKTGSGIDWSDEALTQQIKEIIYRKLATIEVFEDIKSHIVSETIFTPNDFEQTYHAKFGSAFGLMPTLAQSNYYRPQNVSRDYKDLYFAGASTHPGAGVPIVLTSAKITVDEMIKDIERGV
Description: Inhibition of CrtN in methicillin-resistant Staphylococcus aureus Mu50 assessed as reduction in staphyloxanthin levels after 48 hrs by spectrophotometric method-based pigment inhibition assay. Also on record: species or system Staphylococcus aureus subsp. aureus Mu50.

The subject of data set [6] is Staphylococcus aureus. The data set can be described thus: Chemo-sensitization activity in human whole blood infected with compound-pre-treated non-pigmented Staphylococcus aureus Newman strain assessed as whole blood-induced bacterial killing by measuring survival rate at 1 uM after 6 hrs by serial dilution method (reference value: 13.3%). In kind it is functional.

In data set [7] the test system is Staphylococcus aureus. Description: In vivo anti-virulence activity against methicillin-resistant Staphylococcus aureus Mu50 infected in BALB/c mouse model assessed as reduction in bacterial load in kidneys at 0.4 mg bid for 4.5 days administered intraperitoneally 24 hrs prior to infection by serial dilution method. The data set is classed as functional. Also on record: scale not given: the % may be the effect or the level left. Put shortly:
as §2

For data set [8], the target named is T2, 4,4'-diapophytoene desaturase (4,4'-diaponeurosporene-forming) (Staphylococcus aureus (strain Newman), UniProt O07855).
T2 sequence (O07855 whole entry): T1 sequence (Q99R76 whole entry)
The data set can be described thus: Inhibition of CrtN in Staphylococcus aureus Newman after 12 resistant development passages under 0.15% v/v H2O2 assessed as reduction in staphyloxanthin levels under IC90 level after 48 hrs by spectrophotometric method-based pigment inhibition assay. Also on record: species or system Staphylococcus aureus subsp. aureus str. Newman.

The subject of data set [9] is Staphylococcus aureus. The data set can be described thus: In vivo anti-virulence activity against methicillin-resistant Staphylococcus aureus NRS271 infected in BALB/c mouse model assessed as reduction in bacterial load in heart at 0.4 mg bid for 4.5 days administered intraperitoneally 24 hrs prior to infection by serial dilution method. In kind it is functional. Also on record: scale not given: the % may be the effect or the level left. Put shortly: as §2

The test system of data set [10] is Staphylococcus aureus. The data set can be described thus: In vivo anti-virulence activity against methicillin-resistant Staphylococcus aureus NRS271 infected in BALB/c mouse model assessed as reduction in bacterial load in kidneys at 0.1 mg bid for 3.5 days administered intraperitoneally 6 hrs post infection by serial dilution method. Also on record: scale not given: the % may be the effect or the level left. In kind it is functional. Put shortly:
as §2

Data set [11] can be described thus: Aqueous solubility of compound after 24 hrs by HPLC method. In kind it is physicochemical.
Data set [12] has as its system Staphylococcus aureus. Description: In vivo anti-virulence activity against methicillin-resistant Staphylococcus aureus NRS271 infected in BALB/c mouse model assessed as reduction in bacterial load in kidneys at 0.4 mg bid for 3.5 days administered intraperitoneally 6 hrs post infection by serial dilution method. Also on record: scale not given: the % may be the effect or the level left. The data set is classed as functional. Put shortly: as §2

In data set [13] the target is T3, 4,4'-diapophytoene desaturase (4,4'-diaponeurosporene-forming) (Staphylococcus aureus (strain USA300), UniProt Q2FDU6).
T3 sequence (Q2FDU6 whole entry): T1 sequence (Q99R76 whole entry)
The data set can be described thus: Inhibition of CrtN in methicillin-resistant Staphylococcus aureus LAC USA300 assessed as reduction in staphyloxanthin levels after 48 hrs by spectrophotometric method-based pigment inhibition assay.

Another data set deals with Liver. The data set can be described thus: In-vitro intrinsic clearance in human liver microsomes at 2 uM after 60 mins in presence of NADPH by LC-MS/MS method. The data set is classed as ADME, microsome. Conditions: 1 h.
For data set [14], the system named is Staphylococcus aureus. Description: In vivo anti-virulence activity against methicillin-resistant Staphylococcus aureus NRS271 infected in BALB/c mouse model assessed as reduction in bacterial load in heart at 0.1 mg bid for 4.5 days administered intraperitoneally 24 hrs prior to infection by serial dilution method. In kind it is functional. Also on record: scale not given: the % may be the effect or the level left. Put shortly:
as §2

For data set [15], the system named is Staphylococcus aureus. Description: Antibacterial activity against methicillin-resistant Staphylococcus aureus NRS271 assessed as change in bacterial growth at 0.2 mM […]. In kind it is functional.
Data set [16] has as its system Staphylococcus aureus. The data set can be described thus: In vivo anti-virulence activity against Staphylococcus aureus Newman infected in BALB/c mouse model assessed as reduction in bacterial load in heart at 0.4 mg bid for 3.5 days administered intraperitoneally 6 hrs post infection by serial dilution method. The data set is classed as functional, organism-based. Put shortly:
as §1

Data set [17] deals with Staphylococcus aureus. The data set can be described thus: In vivo anti-virulence activity against methicillin-resistant Staphylococcus aureus Mu50 infected in BALB/c mouse model assessed as reduction in bacterial load in heart at 0.4 mg bid for 3.5 days administered intraperitoneally 6 hrs post infection by serial dilution method. In kind it is functional. Also on record: scale not given: the % may be the effect or the level left. Put shortly: as §2

The test system of data set [18] is Staphylococcus aureus. Description: In vivo anti-virulence activity against methicillin-resistant Staphylococcus aureus Mu50 infected in BALB/c mouse model assessed as reduction in bacterial load in kidneys at 0.1 mg bid for 3.5 days administered intraperitoneally 6 hrs post infection by serial dilution method. In kind it is functional. Also on record: scale not given: the % may be the effect or the level left. Put shortly:
as §2

Data set [19] deals with Staphylococcus aureus. The data set can be described thus: Antibacterial activity against methicillin-resistant Staphylococcus aureus USA400 MW2 assessed as change in bacterial growth at 0.2 mM […]. The data set is classed as functional.
The target of data set [20] is T2, 4,4'-diapophytoene desaturase (4,4'-diaponeurosporene-forming). The data set can be described thus: Inhibition of Staphylococcus aureus Newman 6His-tagged CrtN expressed in Escherichia coli BL21 (DE3)/pET28a::CrtN assessed as reduction in staphyloxanthin levels using diapophytoene as substrate after overnight incubation by spectrophotometric analysis. Also on record: species or system Staphylococcus aureus subsp. aureus str. Newman.

The subject of a further data set is Trichophyton rubrum. The data set can be described thus: In vitro antifungal activity against Trichophyton rubrum after 7 days by serial dilution method. The data set is classed as functional. Conditions: 168 h.

A word on the CC50: it is the concentration at which the toxic effect on the cells reaches its halfway point. In general, IC50 refers to the concentration that gives 50% inhibition. By solubility is commonly meant the concentration that dissolves in the medium under given conditions. Usually MIC80 stands for an inhibitory concentration at the 80% level, which refers to growth in some studies and to a panel of isolates in others. Take `CN(C/C=C/c1ccc(-c2ccccc2)cc1)Cc1cccc2cc[nH]c12.Cl`: the result in the data set with Staphylococcus aureus [1], in the data set with Staphylococcus aureus [2], in the data set on Staphylococcus aureus [15], in the data set with Staphylococcus aureus [16] and with Staphylococcus aureus [19] was inactive. Further, the CC50 at 43 h in data set [3] turned out to be 26.5 µM. Besides, the Activity with Staphylococcus aureus [4], in the data set with Staphylococcus aureus [7], in the data set with Staphylococcus aureus [9], with Staphylococcus aureus [10], in the data set on Staphylococcus aureus [12] and with Staphylococcus aureus [14] was more than 95% in each case. Also, the Activity in the data set on Staphylococcus aureus [17] and in the data set with Staphylococcus aureus [18] was more than 95% in each case. Moreover, the IC50 amounted to 0.4 nM in data set [5], 2.6 nM in [8], 4 nM in [13] and 200 nM in data set [20]. In the data set with Staphylococcus aureus [6], the result was Active. This compound came in with a solubility at 24 h in data set [11] of 200 µg/mL. In addition, the CLH in the data set with Liver came to 0.02 mL/min/mg. Besides, in the data set on Trichophyton rubrum, the MIC80 is more than 64 µg/mL.
Consider `CN(C/C=C/c1ccc(-c2ccccc2)cc1)Cc1coc2ccccc12.Cl`, for which the outcome in the data set with Staphylococcus aureus [1], in the data set with Staphylococcus aureus [2] and in the data set on Staphylococcus aureus [16] was Active. Besides, the CC50 at 43 h in data set [3] stood at 48.1 µM. The Activity in the data set with Staphylococcus aureus [4], with Staphylococcus aureus [7], in the data set on Staphylococcus aureus [9], in the data set on Staphylococcus aureus [10], with Staphylococcus aureus [12] and in the data set with Staphylococcus aureus [14] was more than 95% each time. Moreover, the Activity with Staphylococcus aureus [17] and in the data set with Staphylococcus aureus [18] was more than 95% each time. Also, the half-inhibitory concentration (IC50) in data set [5] was determined as 0.8 nM; in data set [8], 1.8 nM; in data set [13], 1.9 nM; in data set [20], 400 nM. In addition, the survival at 1 µM in the data set with Staphylococcus aureus [6] was determined as 1.3%. This compound returned a solubility at 24 h in [11] of 200 µg/mL. Also, the CLH in the data set with Liver was 1.23 mL/min/mg. The result in the data set with Staphylococcus aureus [15] and with Staphylococcus aureus [19] was inactive. The compound further gave an MIC80 against Trichophyton rubrum of 64 µg/mL.
